# High-throughput results from PubChem BioAssay.
# HIV Env fusion: inhibitors of HIV-1 Env-driven cell-cell fusion, primary screen, HeLa-JRFL effector, CEM21 target cells, luciferase; AID 651610, 2012; inhibition, % at 12.3 µM; 360,000 compounds, 1.1% hits;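 active = mean replicate inhibition score of at least 50 and every replicate individually at or above 50; inconclusive = only one of the two criteria met; inactive = mean below 50 and not all replicates reaching 50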;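 note: 0% = plate neutral controls and 100% = maraviroc near 300 nM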
# Ecoli rRNA inh: reduced GFP signal of wild-type E. coli, primary screen, bacterial rRNA inhibitor project, GFP/RFP fluorescence, OD600, single point. E. coli WT GFP vs humanized-ribosome RFP mutants, 24 h; hits give low values; DMSO median 0, no signal -100. GFP signal change (wild-type ribosome), % (test concentration not listed). 350,000 compounds, 1.6% hits. AID 720706, 2013;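 active = significant combined selectivity score with lowered wild-type GFP, culture density cut under 30%, mutant RFP and density less affected; inactive = any of these conditions unmet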
# FN deposition inh: inhibitors of fibronectin matrix deposition, primary screen, AH1F cells, Alexa488-fibronectin fluorescence, plate reader. AH1F fibroblasts, overnight. 350,000 compounds, 0.086% hits. inhibition, % at 12.6 µM;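 active = mean inhibition across replicates of 30% or more, regardless of how many single replicates reach that level; inconclusive = mean under 30% yet at least half of replicates reach 30%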;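 note: positive control wells lacked labelled fibronectin entirely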
#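 Measured by – fluorescence 485/525 nm · System – AH1F fibroblast monolayer, labelled fibronectin deposition · Amount – 10000 cells per well · Buffer or medium – serum-reduced DMEM (2% serum) · Doses – single dose, pinned · Also added – fluorescent fibronectin at 24 nM final · Schedule – 1 h cell attachment, overnight exposure to compound and label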
# PDI turbidity: inhibitors of human PDI, primary screen, biochemical, turbidity, single point, plate reader. Protein disulfide-isomerase (Homo sapiens), P07237. PDI insulin aggregation turbidity, A650, 90 min. inhibition, % at 10 µM. 350,000 compounds, 0.052% hits. AID 588391, 2011;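 active = mean inhibition across replicates of 30% or more, whatever share of single replicates reach that level; inconclusive = mean inhibition below 30% while every single replicate reaches 30%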
# PvdQ acylase: P. aeruginosa PvdQ acylase inhibitors, primary screen, biochemical, fluorescence, plate reader and imaging, single point | 340,000 compounds, 0.063% hits | inhibition, % at 10 µM | purified PvdQ acylase; in the data active = inhibition above about 30%, passing the limit was not always enough; inconclusive = no clear call, values can overlap the other calls;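 note: 0% = vehicle neutral wells and 100% = reference inhibitor wells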
# ERp5 block: inhibitors of ERp5-driven insulin aggregation, primary screen, biochemical, turbidity, absorbance 650 nm, single point; inhibition, % at 9.99 µM; 90 min; 350,000 compounds, 0.05% hits; Protein disulfide-isomerase A6 (Homo sapiens), Q15084;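 active = mean replicate inhibition above about 25%, with every replicate also reaching it, limit read from the data, passing the limit was not always enough; inconclusive = only one of those two criteria met; inactive = neither criterion met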
# Target sequence (Q15084 whole entry, looked up): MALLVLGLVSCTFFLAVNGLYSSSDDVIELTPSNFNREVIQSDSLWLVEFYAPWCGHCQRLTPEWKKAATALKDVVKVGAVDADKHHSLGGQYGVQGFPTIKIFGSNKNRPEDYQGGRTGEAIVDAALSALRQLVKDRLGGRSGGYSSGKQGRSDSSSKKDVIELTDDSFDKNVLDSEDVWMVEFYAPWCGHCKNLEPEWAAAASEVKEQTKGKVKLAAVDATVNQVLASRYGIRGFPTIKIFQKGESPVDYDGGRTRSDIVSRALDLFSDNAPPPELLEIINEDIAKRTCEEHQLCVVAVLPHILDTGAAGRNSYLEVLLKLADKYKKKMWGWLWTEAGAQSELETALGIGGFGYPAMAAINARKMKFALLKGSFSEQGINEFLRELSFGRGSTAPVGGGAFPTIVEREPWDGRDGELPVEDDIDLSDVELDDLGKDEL
# * = called active by the depositor; ? = inconclusive; / = no result shown; ! = not active in a repeat; [ ] = dose if it differs, or a comment. This is a sample that favours compounds with a hit; in the whole collection about 2.2% have one here.
SMILES,HIV Env fusion,Ecoli rRNA inh,FN deposition inh,PDI turbidity,PvdQ acylase,ERp5 block
COc1ccc2c3c([nH]c2c1)[C@@H](CO)N(C(=O)CN(C)C)CC31CCN(CC2CCCC2)CC1,/,3,/,/,/,1
COc1ccc2c3c(n(C)c2c1)[C@H](CO)N(C(=O)CC1CC1)CC31CN(Cc2ccccc2)C1,/,-2,/,/,/,-6
O=C(COC(=O)c1cc(S(=O)(=O)N2CCCCC2)ccc1N1CCOCC1)NCCc1ccc(F)cc1,15,-20*,/,-1,0,2
CN(C)c1cccc(-c2cc(Nc3ccc(C(C)(C)C)cc3)ncn2)c1,-6,-9,4,7,/,-2
Cc1cc(C)cc(NC(=O)CCc2c(C)nn(-c3ccc(N4CCCCC4)nn3)c2C)c1,-35,13,7,5,10,8
Nc1cc(-c2ccccc2)nn1S(=O)(=O)c1ccc(F)cc1,79*,-4,9,5,-14,3
O=C(COc1ccccc1Cl)Nc1cccc(S(=O)(=O)N2CCCC2)c1,11,-34*,-8,-6,3,1
Cc1ccccc1NC(=S)N(Cc1cccs1)C1CCCC1,9,-24*,7,5,14,4
CCn1c(C)cc(C(=O)CN2C(=O)c3ccccc3S2(=O)=O)c1C,98*,5,3,3,-7,0
CCCCCc1ccc(-c2ccc(OC)cc2)nc1,-51,-24*,-12,1,-12,-3
COc1cc2ccccc2cc1C(=O)NC1CCCC1,/,-21*,-20,-7,-7,-10
O=C(NNC(=O)C1CC1c1ccccc1)Nc1cccc(Cl)c1 (configuration not stated),56*,/,/,-6,0,/
C[C@H](CO)N1C[C@H](C)[C@H](CN(C)Cc2cncnc2)Oc2ncc(-c3cccc(C#N)c3)cc2C1=O,-9[16.7 µM],2,3,/,/,52*
C[C@H]1CN([C@@H](C)CO)C(=O)Cc2cc(NC(=O)Nc3ccc4c(c3)OCO4)ccc2O[C@@H]1CN(C)S(C)(=O)=O,/,4,/,/,/,-3
Cc1ccc(S(=O)(=O)N(C)C[C@@H]2Oc3ccc(NS(C)(=O)=O)cc3CC(=O)N([C@H](C)CO)C[C@H]2C)cc1,-9[16.7 µM],-1,-5,/,/,-6
CC(C)C(=O)N1CCN(c2ccccc2NC(=O)COc2ccccc2)CC1,15,-27*,3,-4,4,-5
O=C(NC1CCCCCC1)c1cc2ccccc2oc1=O,-95,-24*,6,4,-8,-1
CCCN(C(=O)CCc1cn(CCC)c2ccccc12)c1ccc(N(C)c2ccccn2)cc1,7,1,-6,/,/,4
COc1ccccc1/C=C/C=N/n1c(-c2ccncc2)n[nH]c1=S,29,/,6,-25,7,/
Nc1ncnc2c(C3OC(CO)C(O)C3O)scc12 (configuration not stated),109*,13,7,-8,-6,12
Nc1ccc(Nc2nc(-c3ccncc3)cs2)cc1,/,-17*,/,2,-9,-1
CCCCOc1ccc(C(C)NC(=O)C2CCCN(S(=O)(=O)CCC)C2)cc1 (configuration not stated),6,/,33*,-1,-7,/
CCOC(=O)c1c(CN2CCOCC2)n(C)c2cc(Br)c(O)c(CN(C)C)c12,2,2,-7,-4,-7,-1
Cn1c(=O)oc2cc(S(=O)(=O)NCc3ccncc3)ccc21,100*,/,0,-6,2,/
O=C1C(Cc2ccccc2)Nc2ncnc(N3CCOCC3)c2N1Cc1ccc(Cl)cc1 (configuration not stated),-17,-21*!,2,4,-5,9
SMILES,HIV Env fusion,Ecoli rRNA inh,FN deposition inh,PDI turbidity,PvdQ acylase,ERp5 block
CCN(CC)c1ccc(/C=N/NC(=O)c2nnn(-c3nonc3N)c2C(C)C)c(O)c1,62*,-6,8,-3,-8,2
CCN1CCN(Cc2ccc(NC(=O)c3ccc(C)c(NC(=O)c4c[nH]c5cc(C(F)(F)F)ccc5c4=O)c3)cc2C(F)(F)F)CC1,106*!,3,-13,-1,-9,1
Cc1nc2c(C)cccn2c1/C(O)=C1\C(=O)C(=O)N(CCN2CCOCC2)C1c1cccs1 (configuration not stated),-27,/,0,2,-11,/
C[C@H]1CN([C@@H](C)CO)S(=O)(=O)c2ccc(C3=CCCCC3)cc2O[C@H]1CN(C)C(=O)C1CCCCC1,22[16.7 µM],-5,/,/,/,7
C[C@@H]1CN([C@H](C)CO)C(=O)c2cccc(NC(=O)C3CCOCC3)c2O[C@@H]1CN(C)Cc1ccc(Oc2ccccc2)cc1,-10[16.7 µM],0,/,/,/,-8
O=C(C[C@H]1C[C@@H]2c3cc(NS(=O)(=O)c4ccc(F)cc4)ccc3O[C@@H]2[C@H](CO)O1)NCc1ccccn1,21[16.7 µM],1,/,/,/,-2
COc1ccc2c3c([nH]c2c1)[C@@H](CO)N(Cc1ccccc1)CC31CCN(C(=O)c2cccnc2)CC1,-162[16.7 µM],4,/,/,/,1
CCC(=O)N[C@@H]1CC[C@H](CC(=O)NCc2ccccc2F)O[C@@H]1CO,2[16.7 µM],1,-5,/,/,1
COC(=O)CCn1nnc(-c2ccc(C(C)C)cc2)n1,66*,/,1,1,-2,/
COc1cccc(S(=O)(=O)N2CC3(CN(C(=O)Nc4cccc(F)c4)[C@H](CO)c4[nH]c5cc(OC)ccc5c43)C2)c1,80*[16.7 µM],2,/,/,/,69*
C[C@H](CO)N1C[C@H](C)[C@@H](CN(C)C(=O)Nc2ccc3c(c2)OCO3)Oc2ccc(NS(=O)(=O)c3ccccc3)cc2CC1=O,-36[16.7 µM],0,/,/,/,/
COc1ccc(NC(=O)Nc2ccc3c(c2)C(=O)N([C@@H](C)CO)C[C@H](C)[C@@H](CN(C)Cc2ccc4c(c2)OCO4)OCCCC[C@@H](C)O3)cc1,-23[16.7 µM],2,/,/,/,-2
COc1ccc(CN(C)C[C@@H]2Oc3ccc(NC(=O)Cc4ccccc4)cc3CC(=O)N([C@@H](C)CO)C[C@H]2C)cc1,/,2,/,/,/,-5
COc1ccc(Cl)cc1NC(=O)CSc1nc(N2CCOCC2)nc(N2CCOCC2)n1,16,11,4,2,-7,3
O=C(NCc1cccc(C(F)(F)F)c1)C1CC(c2ccccc2[N+](=O)[O-])=NO1 (configuration not stated),-12,-33*,-1,3,-2,-7
COc1cccc(CNCc2ccc(OC)cc2OC)c1,5,2,-6,-2,-10,3
